Laboratory results as given in ChEMBL document CHEMBL4130635, “2,4-Diaminoquinazolines as Dual Toll-like Receptor (TLR) 7/8 Modulators for the Treatment of Hepatitis B Virus” (J Med Chem, 2018).

Experiments:
[1] = Cytotoxicity against HEK293 cells assessed as reduction in cell viability after 6 hrs by ATP lite assay; assay type: cell-based; conditions: human
[2] = Metabolic stability in human liver microsomes assessed as compound metabolized at 1 uM after 15 mins; assay type: ADME, microsome; conditions: read-out: Drug metabolism
How it was run: (§1)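 Mouse (M) or human (H) liver microsomes incubated with compound at 1 μM; percent metabolized after 15 min.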

[3] = Metabolic stability in mouse liver microsomes assessed as compound metabolized at 1 uM after 15 mins; assay type: ADME, microsome; conditions: read-out: Drug metabolism; how it was run: as §1
[4] = biological target: T1, Toll-like receptor 7 (Homo sapiens) (UniProt Q9NYK1); test: Agonist activity at human TLR7 expressed in HEK293 cells assessed as induction of receptor activation incubated for 6 hrs by NF-kappaB-luciferase reporter gene assay; assay type: cell-based
T1 sequence (whole entry): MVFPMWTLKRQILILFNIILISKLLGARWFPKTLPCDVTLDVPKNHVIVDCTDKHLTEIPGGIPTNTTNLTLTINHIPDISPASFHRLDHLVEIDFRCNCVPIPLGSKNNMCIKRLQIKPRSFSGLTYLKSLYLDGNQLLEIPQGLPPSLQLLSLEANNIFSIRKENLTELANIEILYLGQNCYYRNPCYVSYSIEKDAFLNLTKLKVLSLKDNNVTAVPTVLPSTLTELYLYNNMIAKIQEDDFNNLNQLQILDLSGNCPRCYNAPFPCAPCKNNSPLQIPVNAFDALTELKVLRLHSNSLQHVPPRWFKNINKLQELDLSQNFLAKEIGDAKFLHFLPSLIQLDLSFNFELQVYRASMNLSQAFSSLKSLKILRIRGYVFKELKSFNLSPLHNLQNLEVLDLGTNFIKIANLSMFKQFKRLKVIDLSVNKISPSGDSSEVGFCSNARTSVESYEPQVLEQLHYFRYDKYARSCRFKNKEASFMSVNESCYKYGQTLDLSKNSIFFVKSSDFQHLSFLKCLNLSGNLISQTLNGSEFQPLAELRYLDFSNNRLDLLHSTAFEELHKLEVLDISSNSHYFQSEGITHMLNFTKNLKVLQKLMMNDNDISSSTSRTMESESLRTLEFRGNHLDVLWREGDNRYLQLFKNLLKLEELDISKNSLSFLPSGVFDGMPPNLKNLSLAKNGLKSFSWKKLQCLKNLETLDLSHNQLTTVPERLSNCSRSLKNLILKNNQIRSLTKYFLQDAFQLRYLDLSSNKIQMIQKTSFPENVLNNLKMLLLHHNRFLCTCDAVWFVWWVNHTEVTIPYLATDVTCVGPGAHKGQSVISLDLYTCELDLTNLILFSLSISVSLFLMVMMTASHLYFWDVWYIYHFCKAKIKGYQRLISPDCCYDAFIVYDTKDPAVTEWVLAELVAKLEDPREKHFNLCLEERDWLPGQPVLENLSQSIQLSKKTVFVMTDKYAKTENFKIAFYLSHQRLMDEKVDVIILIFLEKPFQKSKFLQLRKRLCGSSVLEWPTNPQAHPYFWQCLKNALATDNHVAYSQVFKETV
How it was run: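 HEK cell-based assay using a wild-type TLR7 expression vector; a parallel TLR8 vector construct served for selectivity. Results are expressed as lowest effective concentration (LEC), averaged over independent experiments where determined two or more times. A separate HEK 293 cytotoxicity (TOX) assay gave CC50 alongside.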

[5] = biological target: T2, Toll-like receptor 8 (Homo sapiens) (UniProt Q9NR97); test: Agonist activity at human TLR8 expressed in HEK293 cells assessed as induction of receptor activation incubated for 6 hrs by NF-kappaB-luciferase reporter gene assay; assay type: cell-based
T2 sequence (whole entry): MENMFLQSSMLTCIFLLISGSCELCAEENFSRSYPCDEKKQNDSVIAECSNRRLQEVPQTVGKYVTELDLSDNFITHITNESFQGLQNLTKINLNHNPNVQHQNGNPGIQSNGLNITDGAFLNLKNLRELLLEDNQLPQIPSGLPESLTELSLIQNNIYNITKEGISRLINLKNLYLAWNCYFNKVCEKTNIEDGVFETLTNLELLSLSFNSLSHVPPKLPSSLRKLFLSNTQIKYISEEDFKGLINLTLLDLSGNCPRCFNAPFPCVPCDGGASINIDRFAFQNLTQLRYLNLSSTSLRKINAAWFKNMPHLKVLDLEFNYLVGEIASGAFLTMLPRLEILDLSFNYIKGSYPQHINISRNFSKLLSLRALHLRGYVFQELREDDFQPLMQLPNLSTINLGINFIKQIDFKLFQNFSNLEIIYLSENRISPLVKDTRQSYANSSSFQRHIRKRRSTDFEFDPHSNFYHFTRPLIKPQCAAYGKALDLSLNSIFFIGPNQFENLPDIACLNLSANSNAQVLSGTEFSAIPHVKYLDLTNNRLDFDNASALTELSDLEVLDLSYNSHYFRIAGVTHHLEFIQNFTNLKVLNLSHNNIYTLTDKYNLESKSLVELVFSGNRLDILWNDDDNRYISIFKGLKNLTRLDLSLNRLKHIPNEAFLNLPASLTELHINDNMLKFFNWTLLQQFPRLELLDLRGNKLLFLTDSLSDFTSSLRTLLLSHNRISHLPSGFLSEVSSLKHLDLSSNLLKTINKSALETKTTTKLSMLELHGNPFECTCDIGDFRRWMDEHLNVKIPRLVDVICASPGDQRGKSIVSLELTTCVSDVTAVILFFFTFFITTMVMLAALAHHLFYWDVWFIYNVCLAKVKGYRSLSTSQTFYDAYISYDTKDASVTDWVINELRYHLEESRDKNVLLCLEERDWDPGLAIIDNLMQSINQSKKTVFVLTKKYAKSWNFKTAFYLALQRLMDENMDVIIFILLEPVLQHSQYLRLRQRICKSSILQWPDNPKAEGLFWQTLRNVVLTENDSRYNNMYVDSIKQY

[6] = biological target: Voltage-gated inwardly rectifying potassium channel KCNH2 (Homo sapiens, UniProt Q12809); test: Inhibition of radioligand binding to human ERG expressed in HEK293 cell membranes by scintillation counting method
Sequence of Voltage-gated inwardly rectifying potassium channel KCNH2 (Q12809 whole entry): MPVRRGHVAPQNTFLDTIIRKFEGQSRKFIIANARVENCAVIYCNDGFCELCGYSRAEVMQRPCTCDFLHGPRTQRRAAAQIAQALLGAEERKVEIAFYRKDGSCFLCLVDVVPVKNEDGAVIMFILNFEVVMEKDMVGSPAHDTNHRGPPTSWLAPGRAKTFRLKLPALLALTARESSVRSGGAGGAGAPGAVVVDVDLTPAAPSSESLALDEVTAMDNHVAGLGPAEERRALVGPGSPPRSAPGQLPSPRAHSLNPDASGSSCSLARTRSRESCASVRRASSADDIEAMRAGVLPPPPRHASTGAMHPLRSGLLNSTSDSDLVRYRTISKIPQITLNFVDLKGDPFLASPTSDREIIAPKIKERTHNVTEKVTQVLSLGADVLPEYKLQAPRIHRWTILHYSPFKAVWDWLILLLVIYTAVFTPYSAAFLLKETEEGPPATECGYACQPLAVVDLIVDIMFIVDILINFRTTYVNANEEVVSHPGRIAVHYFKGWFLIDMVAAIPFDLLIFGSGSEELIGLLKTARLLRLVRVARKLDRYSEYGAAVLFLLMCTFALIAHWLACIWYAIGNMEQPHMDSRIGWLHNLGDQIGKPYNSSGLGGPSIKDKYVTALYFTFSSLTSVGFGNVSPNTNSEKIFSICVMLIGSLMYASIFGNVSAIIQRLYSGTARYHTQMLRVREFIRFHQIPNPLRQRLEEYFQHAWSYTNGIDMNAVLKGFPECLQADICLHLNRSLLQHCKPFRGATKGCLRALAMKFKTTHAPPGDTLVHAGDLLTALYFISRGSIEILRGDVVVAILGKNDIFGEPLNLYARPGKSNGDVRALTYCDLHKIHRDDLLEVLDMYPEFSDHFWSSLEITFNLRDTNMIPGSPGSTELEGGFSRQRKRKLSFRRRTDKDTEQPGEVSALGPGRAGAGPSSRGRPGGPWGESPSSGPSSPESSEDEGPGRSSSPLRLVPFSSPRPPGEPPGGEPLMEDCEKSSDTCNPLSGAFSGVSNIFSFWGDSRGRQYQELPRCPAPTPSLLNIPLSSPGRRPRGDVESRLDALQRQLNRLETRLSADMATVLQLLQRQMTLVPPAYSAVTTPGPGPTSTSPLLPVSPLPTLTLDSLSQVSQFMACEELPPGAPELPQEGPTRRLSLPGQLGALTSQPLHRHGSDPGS

[7] = biological target: T1, Toll-like receptor 7 (Homo sapiens); test: Agonist activity at TLR7 in human PBMC assessed as suppression of HCV replicon replication in human HuH7 luc/neo cells harboring RNA encoding bicistronic expression construct comprising wild type HCV type 1b NS3-NS5B regions exposed to conditioned media from compound treated PBMCs after 24 hrs by luciferase reporter gene assay; assay type: cell-based
How it was run: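 Human PBMCs were incubated with compound. Their medium was then transferred onto an HCV replicon system, so the antiviral read-out reflects interferon and cytokines the PBMCs induced. Values are reported as lowest effective concentration (LEC), averaged when determined in two or more independent experiments.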

HepG2 = test: Cytotoxicity against human HepG2 cells; assay type: cell-based

SMILES | CC50 at 6 h [1] | metabolised at 0.25 h, 1 µM [2] | metabolised at 0.25 h, 1 µM [3] | MEC [4] | MEC [5] | IC50 [6] | MEC [7] | EC20 (HepG2)
CCCC[C@@H](CCO)Nc1nc(N)nc2c(F)cccc12 | > 24 µM | 76% | 98% | 0.11 µM | 0.16 µM | 4.47 µM | 0.05 µM | –
CCC[C@H](CO)Nc1nc(N)nc2ccccc12 | > 24 µM | – | – | > 25 µM | 0.57 µM | – | 2.36 µM | –
CC(C)C[C@@H](CCO)Nc1nc(N)nc2ccccc12 | > 24 µM | – | – | 1.83 µM | 0.69 µM | – | 0.55 µM | –
CCCC[C@@H](CCO)Nc1nc(N)nc2cc(OC)ccc12 | > 24 µM | 37% | 80% | 0.16 µM | 0.16 µM | – | 0.04 µM | –
CCCC[C@@H](CCO)Nc1nc(N)nc2ccc(OC)cc12 | > 24 µM | 25% | 97% | 1.85 µM | 2.81 µM | 6 µM | 0.88 µM | –
CC[C@H](C)[C@@H](CO)Nc1nc(N)nc2ccccc12 | > 24 µM | – | – | 1.34 µM | 0.08 µM | – | 0.14 µM | –
CCC[C@@H](CCO)Nc1nc(N)nc2ccccc12 | > 24 µM | 23% | 72% | 0.2 µM | 0.11 µM | 6.8 µM | 0.38 µM | –
CC(C)C[C@@H](CO)Nc1nc(N)nc2ccccc12 | > 24 µM | – | – | 3.18 µM | 0.45 µM | – | 0.71 µM | –
CCCC[C@@H](CCO)Nc1nc(N)nc2cc(C)ccc12 | > 24 µM | 70% | 98% | 0.03 µM | 0.06 µM | 1.8 µM | 0.02 µM | –
CCC[C@@H](CCO)Nc1nc(N)nc2cccc(C)c12 | > 24 µM | 44% | 88% | 0.22 µM | 0.14 µM | 5.5 µM | – | –
CCC[C@@H](CCO)Nc1nc(N)nc2ccc(OC)cc12 | > 24 µM | – | – | 11.8 µM | 2.97 µM | – | – | –
CCCC[C@H](CO)Nc1nc(N)nc2ccccc12 | > 24 µM | – | – | 22.5 µM | 0.05 µM | – | 0.16 µM | –
CCC[C@@H](CCO)Nc1nc(N)nc2cc(F)ccc12 | > 24 µM | 13% | 100% | 0.11 µM | 0.04 µM | 9.1 µM | 4.8 µM | –
CCCC[C@@H](CO)Nc1nc(N)nc2ccccc12 | > 24 µM | – | – | 0.24 µM | 0.02 µM | – | 0.04 µM | –
CCC[C@@H](CCO)Nc1nc(N)nc2ccc(C)cc12 | > 24 µM | 21% | 97% | 0.54 µM | 0.45 µM | 7.2 µM | 0.39 µM | –
CCCC[C@@H](CCO)Nc1nc(N)nc2ccc(C)cc12 | > 24 µM | 24% | 99% | 0.44 µM | 0.25 µM | 5.4 µM | 0.14 µM | –
CCC[C@@H](CCO)Nc1nc(N)nc2cccc(F)c12 | > 24 µM | 62% | 47% | 0.22 µM | 0.02 µM | 8.9 µM | – | –
CCCC[C@@H](CCO)Nc1nc(N)nc2cc(F)ccc12 | > 24 µM | 39% | 91% | 0.04 µM | 0.03 µM | – | 0.04 µM | –
CCCCNc1nc(N)nc2ccccc12 | > 24 µM | – | – | 0.16 µM | 0.06 µM | – | 0.03 µM | –
CCCC[C@@H](CCO)Nc1nc(N)nc2cccc(C)c12 | > 24 µM | 67% | 82% | 0.14 µM | 0.06 µM | 0.6 µM | 0.02 µM | –
CC[C@@H](CO)Nc1nc(N)nc2ccccc12 | > 24 µM | – | – | 3.9 µM | 0.19 µM | – | 2.3 µM | –
CCC[C@@H](CCO)Nc1nc(N)nc2cc(C)ccc12 | > 24 µM | 44% | 87% | 0.06 µM | 0.05 µM | 8.1 µM | 0.39 µM | –
CCCC[C@@H](CCO)Nc1nc(N)nc2cccc(F)c12 | > 24 µM | 87% | 25% | 0.34 µM | 0.1 µM | > 10 µM | 0.06 µM | 13.2 µM
CCCC[C@@H](CCO)Nc1nc(N)nc2ccc(F)cc12 | > 24 µM | 33% | 63% | 1.59 µM | 0.42 µM | 5.8 µM | 0.37 µM | –
CCC[C@@H](CCO)Nc1nc(N)nc2ccc(F)cc12 | > 24 µM | 22% | 47% | 1.05 µM | 0.42 µM | – | – | –
CCCC[C@@H](CCO)Nc1nc(N)nc2ccccc12 | > 24 µM | 45% | 82% | 0.08 µM | 0.08 µM | 2.7 µM | 0.02 µM | –
CCC[C@@H](CO)Nc1nc(N)nc2ccccc12 | > 24 µM | – | – | 0.46 µM | 0.01 µM | – | 0.04 µM | –
